Bioassay records as filed in PubChem.
KCNQ1 pot = human KCNQ1 channel potentiation or activation | P51787 | B-score at 10 µM | actives 0.35% (n = 310,000) | CHO-K1 KCNQ1, thallium flux FluxOR fluorescence; hits give high values;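 active means fluorescence ratio B-score, a plate-corrected score, at least three library SD, with initial intensity B-score within 5 SD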
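System: CHO-K1 cells stably expressing KCNQ1 / Medium: assay buffer for compound exposure, DMSO matched across wells / Reagent: thallium- and potassium-containing depolarizing buffer / Compound: one concentration, matched DMSO / Incubation: 20 min compound pretreatment at room temperature / Measured by: kinetic FluxOR fluorescence, 10 s baseline plus 110 s post-stimulus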
KCC2 mod = KCC2 (human) Cl- transport modulation | Q9H2X9 | B-score of Tl+ flux slope (higher = more flux/activation; lower = inhibition) at 10 µM | KCC2 cells, thallium flux FluoZin-2 fluorescence | AID 1456 | actives 2.2% (n = 190,000);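 active means thallium flux slope and its plate-corrected score both differing from the plate sample mean at a set confidence after two filtering rounds, in either direction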;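 further: slope of fluorescence scaled to starting intensity during 10 to 20 s after thallium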
KCNK3 inh = human KCNK3 channel inhibition, primary screen. O14649. CHO-KCNK3 thallium flux, FluxOR fluorescence; hits give low values. B-score at 10 µM. actives 0.84% (n = 340,000). AID 602410;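 active means B-score under library mean minus 4 SD, starting fluorescence ratio at most library mean plus 5 SD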;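 further: more negative B-score means stronger inhibition of thallium flux through KCNK3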
hERG protect = compounds protecting human hERG from proarrhythmic drug block; Q12809; CHO-hERG, FluxOR thallium flux, dofetilide IC70 present; activation (rescue from dofetilide block), less the hit threshold, % at 10 µM; actives 0.51% (n = 310,000);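 active means activation above the mean of controls blocked by dofetilide plus 5 SD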;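 further: thallium influx through hERG after potassium depolarization seen as dye fluorescence rise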
KCNK9 block = human KCNK9 channel inhibition; AID 488922; HEK293 KCNK9, FluxOR thallium flux fluorescence; hits give low values; actives 1.2% (n = 310,000); B-score at 10 µM;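 active means ratio B-score over 3 SD below the library mean, with starting fluorescence within 5 SD of its mean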;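 further: negative B-score means less thallium flux so channel inhibition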
KCNQ1 inh = inhibitors of human KCNQ1 potassium channel. actives 1.3% (n = 310,000). CHO-K1 KCNQ1, FluxOR thallium flux fluorescence; hits give high values. P51787. B-score at 10 µM;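 active means compounds whose thallium flux B-score, printed positive for inhibition, exceeds three library SD while starting fluorescence stays within three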;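 further: channel opened by potassium depolarization with thallium stimulus after 20 min compound exposure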
Starred values were filed as active, the others as inactive. Rows were chosen to be rich in hits. Some 4.1% of all compounds tested hit in one or more screens of this group.

What do the screens show for `COc1ccc(C)cc1NC(=O)c1cc2c(=O)n3ccccc3nc2n1C`?
KCNQ1 pot: inactive; KCC2 mod: 0.85; KCNK3 inh: inactive; hERG protect: 50*; KCNK9 block: inactive; KCNQ1 inh: inactive

What do the screens show for `O=C(N/N=C/C(Cl)=C/c1ccccc1)c1ccccc1F`?
KCNQ1 pot: inactive; KCNK3 inh: inactive; hERG protect: -6; KCNK9 block: inactive; KCNQ1 inh: inactive

How did COc1ccc(N2CCCC2)c(NC(=O)COc2ccccc2Cl)c1 do in these assays?
KCNQ1 pot: inactive; KCNK3 inh: inactive; hERG protect: -8; KCNK9 block: inactive; KCNQ1 inh: inactive

How did Cc1ccccc1NC(=O)N(O)C1(C#N)CCCCC1 do in these assays?
KCNK3 inh: inactive

How did COc1cc(CNC(=O)c2ccc3oc(C(C)C)nc3c2)cc(OC)c1 do in these assays?
KCNQ1 pot: inactive; KCNK3 inh: inactive; hERG protect: -3; KCNK9 block: inactive; KCNQ1 inh: inactive

What do the screens show for `CCOc1c(OC(C)=O)ccc(/C=C2\N=C(SCC)SC2=O)c1[N+](=O)[O-]`?
KCNQ1 pot: inactive; KCC2 mod: 0.092; KCNK3 inh: inactive; hERG protect: -25; KCNK9 block: inactive; KCNQ1 inh: 9*

Results for NC(=O)CCS(=O)(=O)c1ccc(Cl)cc1 ?
KCNQ1 pot: inactive; KCNK3 inh: inactive; hERG protect: 6.4*; KCNK9 block: inactive; KCNQ1 inh: inactive

How did CCCCCc1ccc(OCCCC[n+]2ccc(C)cc2)c(CCCCC)c1 do in these assays?
KCNQ1 pot: inactive; KCC2 mod: 1.2; KCNK3 inh: inactive; hERG protect: -27; KCNK9 block: -7.2*; KCNQ1 inh: 11*

What do the screens show for `Cc1ccc(CSCC(=O)N(C)CC(=O)Nc2c(Cl)cccc2Cl)cc1`?
KCNQ1 pot: inactive; KCNK3 inh: inactive; hERG protect: -11; KCNK9 block: inactive; KCNQ1 inh: inactive

How did N#Cc1ccc(S(=O)(=O)NCC(=O)OCC(=O)N2CCCC2=O)cc1 do in these assays?
KCNQ1 pot: inactive; KCNK3 inh: inactive; hERG protect: -11; KCNK9 block: inactive; KCNQ1 inh: inactive

What do the screens show for `Cc1noc(C)c1/C=N/Nc1ccccn1`?
KCNQ1 pot: inactive; KCNK3 inh: inactive; hERG protect: 6.4*; KCNK9 block: inactive; KCNQ1 inh: inactive

How did Nn1c(=S)[nH]c2sc3c(c2c1=O)CCCC3 do in these assays?
KCNQ1 pot: inactive; KCNK3 inh: inactive; hERG protect: -3; KCNK9 block: inactive; KCNQ1 inh: inactive

What do the screens show for `COc1ccc(C(=O)N/N=C/c2ccc3cccc(OCc4ccccc4)c3n2)cc1`?
KCNQ1 pot: inactive; KCC2 mod: 4.1*; KCNK3 inh: inactive; hERG protect: -3; KCNK9 block: inactive; KCNQ1 inh: inactive

How did Cc1cccc(C(=O)NCCC(=O)Nc2ccc(F)c([N+](=O)[O-])c2)c1 do in these assays?
KCNQ1 pot: inactive; KCNK3 inh: inactive; hERG protect: -7; KCNK9 block: inactive; KCNQ1 inh: inactive

Results for NC(=O)c1cc(S(=O)(=O)N2CCN(c3ccc([N+](=O)[O-])cc3)CC2)cs1 ?
KCNQ1 pot: inactive; KCNK3 inh: inactive; hERG protect: -9; KCNK9 block: inactive; KCNQ1 inh: 7*

How did O=C(NCc1ccccc1)c1ccc(S(=O)(=O)N2CCCC2)cc1 do in these assays?
KCNQ1 pot: inactive; KCC2 mod: -0.46; KCNK3 inh: inactive; hERG protect: -8; KCNK9 block: inactive; KCNQ1 inh: inactive

What do the screens show for `Cn1c(=S)[nH]c2sc3c(c2c1=O)CCC(C(C)(C)C)C3` (stereo not given)?
KCNQ1 pot: 80*; KCNK3 inh: inactive; hERG protect: 57*; KCNK9 block: inactive; KCNQ1 inh: inactive

Results for Cc1c(CC(=O)O)c(=O)oc2cc(OCc3ccc(Br)cc3)ccc12 ?
KCNQ1 pot: inactive; KCNK3 inh: inactive; hERG protect: -6; KCNK9 block: inactive; KCNQ1 inh: inactive

Results for Cc1ccc(CNc2nc(C)c(C(=O)N(C)C)s2)cc1 ?
KCNQ1 pot: inactive; KCNK3 inh: inactive; hERG protect: -9; KCNK9 block: inactive; KCNQ1 inh: inactive

Results for CCN1C(=O)[C@H]2[C@@H](c3ccc(-c4ccc(F)cc4)cc3)N3CCCC[C@@]3(C(=O)OC)[C@H]2C1=O ?
KCNQ1 pot: inactive; KCNK3 inh: inactive; hERG protect: -11; KCNK9 block: inactive; KCNQ1 inh: inactive

Results for COc1ccc(-n2nnnc2/C=C\Nc2ccccc2C(=O)c2ccccc2)cc1 ?
KCNQ1 pot: inactive; KCC2 mod: 0.0044; KCNK3 inh: inactive; hERG protect: -13; KCNK9 block: inactive; KCNQ1 inh: inactive

Results for Cc1cccc(/N=C/c2sc3ccccc3c2O)n1 ?
KCNQ1 pot: 8*; KCNK3 inh: inactive; hERG protect: 6.7*; KCNK9 block: inactive; KCNQ1 inh: inactive

How did CN(C)CCCN(C(=O)c1ccc(S(=O)(=O)N(C)C)cc1)c1nc2cc3c(cc2s1)OCO3 do in these assays?
KCNQ1 pot: inactive; KCC2 mod: -1.9; KCNK3 inh: inactive; hERG protect: -7; KCNK9 block: inactive; KCNQ1 inh: inactive

How did O=C(NN1C(=O)/C(=C/c2cccnc2)SC1=S)C(c1ccccc1)c1ccccc1 do in these assays?
KCNQ1 pot: inactive; KCNK3 inh: inactive; hERG protect: -17; KCNK9 block: inactive; KCNQ1 inh: 6*

Results for Cc1c(C)c2ccc(OCC(=O)Nc3ccccn3)cc2oc1=O ?
KCNQ1 pot: inactive; KCNK3 inh: inactive; hERG protect: -13; KCNK9 block: inactive; KCNQ1 inh: inactive

How did COc1ccc(Cl)cc1-c1n[nH]c(=S)n1C1CCCCC1 do in these assays?
KCNQ1 pot: inactive; KCC2 mod: 0.026; KCNK3 inh: inactive; hERG protect: 3; KCNK9 block: inactive; KCNQ1 inh: inactive

How did Cc1ccc(C(=O)C[n+]2cc(-c3ccc(C)cc3)n3c2CCCCC3)cc1 do in these assays?
KCNQ1 pot: inactive; KCC2 mod: 0.014; KCNK3 inh: inactive; hERG protect: -24; KCNK9 block: inactive; KCNQ1 inh: 14*

Results for O=C(Nc1ccc(Cc2nc3ccccc3s2)cc1)c1ccncc1 ?
KCNQ1 pot: inactive; KCNK3 inh: inactive; hERG protect: -13; KCNK9 block: inactive; KCNQ1 inh: inactive

How did Cc1ccc(-c2cc(C(=O)N/N=C/c3c(C)nn(-c4ccccc4)c3C)[nH]n2)cc1 do in these assays?
KCNQ1 pot: inactive; KCC2 mod: -0.88; KCNK3 inh: inactive; hERG protect: -7; KCNK9 block: inactive; KCNQ1 inh: 13*

What do the screens show for `COc1ccc(/C=C/C(=O)c2ccc(NC(=O)c3cccs3)cc2)cc1OC`?
KCNQ1 pot: inactive; KCNK3 inh: inactive; hERG protect: 8.9*; KCNK9 block: inactive; KCNQ1 inh: inactive
